Measurements as given in ChEMBL document CHEMBL4813982, “Novel pyrazolo[4,3-d]pyrimidine microtubule targeting agents (MTAs): Synthesis, structure-activity relationship, in vitro and in vivo evaluation as antitumor agents” (Bioorg Med Chem Lett, 2021).

Tests used:
Tubulin (Homo sapiens) = Tubulin (Homo sapiens) (UniProt P68371+Q9H4B7+P0DPH7+P68366+Q13509+Q71U36+P04350+Q3ZCM7+P07437+P68363+Q9BQE3+Q6PEY2+Q13885+Q9BVA1+Q9BUF5); assay: Inhibition of [3H]colchicine binding to tubulin (unknown origin) at 5 uM relative to control; type: protein-complex assay
Tubulin = assay: Inhibition of tubulin assembly (unknown origin); type: protein-complex assay, Homo sapiens
OVCAR-8 = assay: Antiproliferative activity against human OVCAR-8 cells; type: functional, cell-based
NCI/ADR-RES = assay: Antiproliferative activity against human NCI/ADR-RES cells overexpressing Pgp; type: functional, cell-based
[1] = Resistance ratio of IC50 for antiproliferative activity against human NCI/ADR-RES cells expressing Pgp to IC50 for antiproliferative activity against human OVCAR-8 cells; type: functional
In short: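 Resistance ratio: IC50 in Pgp-overexpressing NCI/ADR-RES cells divided by IC50 in parental OVCAR-8 cells.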

inhibition (Tubulin (Homo sapiens)): 85% | IC50 (Tubulin): 1.1 µM | IC50 (OVCAR-8): 0.049 µM
SMILES: CC(C)Oc1ccc(N(C)c2nc(Cl)nc3cnn(C)c23)cc1
IC50 (NCI/ADR-RES): 0.044 µM | Ratio IC50 [1]: 0.89
